The values below come from ChEMBL document CHEMBL2057080, “Synthesis, biological evaluation, and structure-activity relationships of a novel class of apurinic/apyrimidinic endonuclease 1 inhibitors” (J Med Chem, 2012).

Series [1] has as its system Plasma. Description: Half life in CD1 mouse plasma at 30 mg/kg, ip. The class given is ADME, organism-based. Set-up: dose 30 mg/kg, route intraperitoneal. As to conditions: in vivo. In outline: (§1)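 Male CD1 mice, 6–8 weeks old, n = 3, were given 30 mg/kg IP in 50% PEG 200 or PEG 400 plus 10% Cremophor EL in saline. Cardiac-puncture blood was taken at 0.25, 0.5, 1, 2, 4, 8, 12 and 24 h, with heparin plasma. Brain values were multiplied by 5, and LC/MS/MS was used. The brain/plasma ratio is the average over the 8 time points.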

Series [2] concerns the target T1, DNA repair nuclease/redox regulator APEX1 (Homo sapiens, UniProt P27695). Description: Competitive inhibition of recombinant APE1 using […]-5'-AP-DNA as substrate assessed as decrease in APE1-DNA complex formation at 30 uM incubated for 10 mins prior to substrate addition measured after 5 mins by electrophoretic mobility shift assay. In outline: (§2)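 APE1 (~28 nM) was preincubated without inhibitor (1% DMSO) or with 1, 3, 10, 30 or 100 µM inhibitor for 10 min on ice. Then 100 fmol (10 nM) 32P AP-DNA was added for 5 min on ice. Complexes were resolved on an 8% native gel and quantified by phosphorimager relative to control, in three independent replicates.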
Background: A gel shift assay detects complexes by their altered migration in electrophoresis.

In a further series the test system is Liver. Description: Half life in mouse liver microsomes. The class given is ADME, Microsome. In outline: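 Stability in mouse liver microsomes reported as T1/2. Done by a contract lab, and values are the average of two experiments.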
Background: Liver microsomes are a subcellular fraction often used to study metabolism.

A further series deals with CYP2D6 (Homo sapiens, UniProt P10635). Description: Inhibition of CYP2D6 at 10 uM. The class given is ADME.
Chain of CYP2D6 (P10635 whole entry): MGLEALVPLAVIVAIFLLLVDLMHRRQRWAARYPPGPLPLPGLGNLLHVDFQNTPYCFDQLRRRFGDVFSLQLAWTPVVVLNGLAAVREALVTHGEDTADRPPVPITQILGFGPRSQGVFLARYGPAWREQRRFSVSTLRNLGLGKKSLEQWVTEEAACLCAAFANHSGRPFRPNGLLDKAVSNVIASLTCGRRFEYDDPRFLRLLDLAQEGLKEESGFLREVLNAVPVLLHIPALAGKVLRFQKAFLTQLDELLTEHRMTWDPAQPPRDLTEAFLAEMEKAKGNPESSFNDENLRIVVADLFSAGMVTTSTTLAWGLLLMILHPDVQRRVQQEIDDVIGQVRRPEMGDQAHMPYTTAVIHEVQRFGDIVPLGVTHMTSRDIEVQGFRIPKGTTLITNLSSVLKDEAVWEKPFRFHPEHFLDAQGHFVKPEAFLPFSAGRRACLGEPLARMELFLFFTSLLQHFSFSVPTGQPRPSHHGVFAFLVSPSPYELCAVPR
The subject of series [3] is Brain. The series can be described thus: Half life in CD1 mouse brain at 30 mg/kg, ip. As to conditions: in vivo. Also on record: dose 30 mg/kg, route intraperitoneal. It is filed as ADME, organism-based. In outline: as §1
Series [4] concerns HeLa. Description: Potentiation of methyl methanesulfonate cytotoxic activity against human HeLa cells assessed as decrease in cell viability at 2.5 to 5 uM incubated for 8 hrs measured after 56 hrs post compound wash-out by Hoechst 33342 staining-based assay. It is filed as functional.
The nature of series [5]: Aqueous kinetic solubility of the compound in PBS at pH 7.4. It is filed as physicochemical. Conditions: read-out: Kinetic_solubility.
Series [6] deals with T1, DNA repair nuclease/redox regulator APEX1. Description: Competitive inhibition of recombinant APE1 using […]-5'-AP-DNA as substrate assessed as decrease in APE1-DNA complex formation incubated for 10 mins prior to substrate addition measured after 5 mins by electrophoretic mobility shift assay. The method in brief:
as §2

Series [7] shares this target. The series can be described thus: Competitive inhibition of recombinant APE1 using […]-5'-AP-DNA as substrate incubated for 15 mins prior to substrate addition measured after 5 mins by Lineweaver-Burk plot analysis. In outline:
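APE1 (~28 pM) was incubated with 0, 5, 10 or 20 µM inhibitor for 15 min at room temperature. 32P AP-DNA was added at 5–100 nM, followed by 5 min at 37 °C and denaturing PAGE. Velocities were measured, and KM and kcat came from Lineweaver–Burk plots.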

Another series has as its system Mus musculus. Description: Toxicity in CD1 mouse assessed as adverse effect at 30 mg/kg, ip after 24 hrs. Also on record: dose 30 mg/kg, route intraperitoneal. It is filed as organism-based. As to conditions: in vivo. The method in brief: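 Male CD1 mice, 6–8 weeks old, were given 30 mg/kg IP in PEG/Cremophor EL saline vehicle.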
Series [8] has as its system HeLa. The series can be described thus: Potentiation of methyl methanesulfonate cytotoxic activity against human HeLa cells assessed as decrease in cell viability at 10 to 15 uM after 24 hrs by CellTiterGlo assay. The class given is functional, cell-based. In outline:
(§3)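 HeLa cells were seeded at 6K per well in DMEM/10% FBS and attached overnight. The medium was replaced with compound (5–30 µM) with or without MMS (0.4 mM) or TMZ (1 mM), followed by 24 h at 37 °C. Viability was read with CellTiter-Glo luminescence relative to DMSO, in duplicate. Combination values were normalized to the alkylating agent alone.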
In general terms: Cellular ATP, detected with luciferase, serves as a proxy for viable cell number.

The target of another series is CYP3A4 (Homo sapiens, UniProt P08684). Description: Inhibition of CYP3A4 at 10 uM. The class given is ADME.
Chain of CYP3A4 (P08684 whole entry): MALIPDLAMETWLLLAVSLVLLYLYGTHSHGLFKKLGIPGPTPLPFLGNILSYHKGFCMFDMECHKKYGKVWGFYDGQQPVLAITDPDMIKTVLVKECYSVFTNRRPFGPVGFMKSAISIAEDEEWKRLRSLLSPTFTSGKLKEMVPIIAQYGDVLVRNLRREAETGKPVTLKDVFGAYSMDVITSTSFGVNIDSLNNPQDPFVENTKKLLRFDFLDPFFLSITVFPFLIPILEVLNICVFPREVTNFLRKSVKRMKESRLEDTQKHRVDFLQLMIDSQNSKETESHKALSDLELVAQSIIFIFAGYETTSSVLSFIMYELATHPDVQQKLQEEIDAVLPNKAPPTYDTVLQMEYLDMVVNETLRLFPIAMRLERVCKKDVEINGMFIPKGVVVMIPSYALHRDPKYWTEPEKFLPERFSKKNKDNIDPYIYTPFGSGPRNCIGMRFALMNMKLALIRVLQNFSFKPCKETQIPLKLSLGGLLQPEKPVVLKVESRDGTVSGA
Series [9] is described as follows: Chemical stability of the compound in PBS at pH 7.4 assessed as compound remaining after 48 hrs. Conditions: buffer, pH 7.4, 48 h. It is filed as physicochemical. The method in brief:
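The compound was held in PBS pH 7.4 and the percent remaining was measured after 48 h. Done by a contract lab, and values are the average of two experiments.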

In series [10] the target is T1, DNA repair nuclease/redox regulator APEX1. Description: Inhibition of APE1 in human HeLa cells assessed as accumulation of genomic AP sites at 7.5 uM after 24 hrs by aldehyde reactive probe-based assay relative to control. The class given is cell-based. In outline:
(§4)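 HeLa cells at 80% confluency were treated for 24 h at 37 °C with DMSO, 275 µM MMS, or 7.5 µM inhibitor, alone or combined with MMS. Genomic DNA (100 ng/µL) was labelled with Aldehyde Reactive Probe and AP sites were quantified, in triplicate. Significance was tested by Student's t test.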

For series [11] the target is unchanged. Description: Inhibition of human recombinant APE1 after 15 mins by fluorescence based HTS assay. In outline:
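APE1 inhibition was measured in the fluorescence-based qHTS format at up to 57 µM. IC50 is the average of three separate experiments.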

The target is the same in series [12]. The series can be described thus: Inhibition of APE1 activity in human HeLa cells assessed as fold increase in genomic AP site accumulation after 24 hrs by aldehyde reactive probe-based assay in presence of methyl methanesulfonate. The class given is cell-based. The method in brief: as §4
Series [13] deals with Brain. Description: Cmax in CD1 mouse brain at 30 mg/kg, ip. Also on record: dose 30 mg/kg, route intraperitoneal. It is filed as ADME, organism-based. Conditions: in vivo. The method in brief:
as §1

The test system of series [14] is Plasma. The series can be described thus: Tmax in CD1 mouse plasma at 30 mg/kg, ip. The class given is ADME, organism-based. Set-up: dose 30 mg/kg, route intraperitoneal. As to conditions: in vivo. The method in brief:
as §1

The target in series [15] is T1, DNA repair nuclease/redox regulator APEX1. The series can be described thus: Inhibition of APE1 in human HeLa whole cell extract using […]-5'-AP-DNA as substrate assessed as activity remaining at 100 uM incubated for 15 mins prior to substrate addition measured after 5 mins by PAGE analysis relative to control. The method in brief: (§5)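 HeLa whole cell extract (300 ng; KCl-extracted hypotonic lysate) was preincubated with inhibitor for 15 min at room temperature, at 100 µM or at 0–100 µM. Then 0.5 pmol 32P AP-DNA was added for 5 min at 37 °C. Samples were run on denaturing PAGE, and incision is reported relative to the no-inhibitor control, from three independent measurements.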

Series [16] relates to HeLa. Description: Cytotoxicity against human HeLa cells at 30 uM after 24 hrs by CellTiterGlo assay. The class given is functional. In outline: as §3
The subject of series [17] is HeLa. Description: Potentiation of temozolomide cytotoxic activity against human HeLa cells assessed as decrease in cell viability at 10 to 15 uM after 24 hrs by CellTiterGlo assay. The class given is functional, cell-based. In outline:
as §3

For series [18], the system named is Plasma. The series can be described thus: Half life in mouse plasma. The class given is ADME, cell-free. In outline:
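Stability in mouse plasma reported as T1/2. Done by a contract lab, and values are the average of two experiments.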

Series [19] has as its system HeLa. The series can be described thus: Potentiation of temozolomide cytotoxic activity against human HeLa cells assessed as decrease in cell viability at 2.5 to 5 uM incubated for 8 hrs measured after 56 hrs post compound wash-out by Hoechst 33342 staining-based assay. The class given is functional.
For series [20], the system named is Brain. The series can be described thus: Tmax in CD1 mouse brain at 30 mg/kg, ip. It is filed as ADME, organism-based. Set-up: dose 30 mg/kg, route intraperitoneal. Conditions: in vivo. In outline: as §1
For series [21], the target named is T1, DNA repair nuclease/redox regulator APEX1. The series can be described thus: Inhibition of APE1 in human HeLa whole cell extract using […]-5'-AP-DNA as substrate at 10 uM incubated for 15 mins prior to substrate addition measured after 5 mins by PAGE analysis. In outline: as §5
In series [22] the test system is Plasma. The series can be described thus: Cmax in CD1 mouse plasma at 30 mg/kg, ip. It is filed as ADME, organism-based. Set-up: dose 30 mg/kg, route intraperitoneal. As to conditions: in vivo. The method in brief: as §1
Series [23] deals with T1, DNA repair nuclease/redox regulator APEX1. The series can be described thus: Competitive inhibition of recombinant APE1 using […]-5'-AP-DNA as substrate assessed as decrease in APE1-DNA complex formation at 10 to 100 uM preincubated with substrate for 15 mins prior to enzyme addition measured after 5 mins by electrophoretic mobility shift assay.
The target is the same in series [24]. Description: Inhibition of human APE1 expressed in Escherichia coli rosetta using fluorescein-dabcyl-containing oligonucleotide as substrate after 5 mins by fluorescence spectrophotometry.
Series [25] shares this target. The series can be described thus: Inhibition of recombinant APE1 using […]-5'-AP-DNA as substrate incubated for 15 mins prior to substrate addition measured after 5 mins by PAGE analysis.
In series [26] the test system is HeLa. The series can be described thus: Potentiation of temozolomide cytotoxic activity against human HeLa cells assessed as decrease in cell viability at 5 to 10 uM after 24 hrs by CellTiterGlo assay. It is filed as functional, cell-based. In outline:
as §3

In series [27] the test system is HeLa. Description: Potentiation of methyl methanesulfonate cytotoxic activity against human HeLa cells assessed as decrease in cell viability at 5 to 10 uM after 24 hrs by CellTiterGlo assay. The class given is functional, cell-based. The method in brief:
as §3

Series [28] has as its system HeLa. The series can be described thus: Potentiation of methyl methanesulfonate cytotoxic activity against human HeLa cells assessed as decrease in cell viability at 1 to 2 uM incubated for 8 hrs measured after 56 hrs post compound wash-out by Hoechst 33342 staining-based assay. It is filed as functional.
Series [29] relates to HeLa. The series can be described thus: Potentiation of temozolomide cytotoxic activity against human HeLa cells assessed as decrease in cell viability at 1 to 2 uM incubated for 8 hrs measured after 56 hrs post compound wash-out by Hoechst 33342 staining-based assay. The class given is functional.
Series [30] relates to HeLa. The series can be described thus: Cytotoxicity against human HeLa cells at 15 uM after 24 hrs by CellTiterGlo assay. It is filed as functional. In outline: as §3

≈ marks a conversion by molar mass, not a printed value. Calls of active or inactive are those of the source. The rule behind the calls is not given here.

T1 sequence (P27695 whole entry): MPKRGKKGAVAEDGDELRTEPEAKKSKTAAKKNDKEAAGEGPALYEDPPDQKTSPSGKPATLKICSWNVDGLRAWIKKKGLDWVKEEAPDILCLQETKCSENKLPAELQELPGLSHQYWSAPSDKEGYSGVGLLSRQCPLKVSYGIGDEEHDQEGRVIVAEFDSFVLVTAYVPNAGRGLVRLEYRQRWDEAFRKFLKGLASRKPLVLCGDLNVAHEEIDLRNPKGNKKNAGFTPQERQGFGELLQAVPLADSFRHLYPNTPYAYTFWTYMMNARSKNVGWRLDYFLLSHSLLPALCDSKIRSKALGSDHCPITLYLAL

`CC(=O)Nc1sc2c(c1-c1nc3ccccc3s1)CNC2`: the t1/2 turned out to be 5 h in the series with Plasma [1], 0.13 h with Liver, 2.5 h in the series with Brain [3] and 3.55 h with Plasma [18]. Besides, the inhibition entry in series [2], in series [7], in [10], in [21] and in series [23] was “Active” throughout. Besides, the inhibition at 10 µM on CYP2D6 amounted to 39%; against CYP3A4, 50%. In addition, the result with HeLa [4], in the series on HeLa [8], in the series on HeLa [17] and with HeLa [19] was Active. Also, the solubility kinetic in series [5] is 51.6 µM (≈ 16.3 µg/mL). Besides, the inhibition entry in series [6] is “Dose-dependent effect”. Besides, the Activity entry is “Non-toxic” with Mus musculus, 0.1% in series [15] and 50% in the series with HeLa [16]. Also, the Stability in series [9] is listed as 100%. Moreover, in [11], the IC50 amounted to 3.3 µM. Also, the fold change (FC) in series [12] turned out to be 3. The Cmax in the series on Brain [13] turned out to be 92 µM; in the series with Plasma [22], 36 µM. Also, the Tmax in the series on Plasma [14] and with Brain [20] was 0.25 h in each case.

With `Cc1cc(C)c2c(N)c3cccc(C)c3nc2n1`, the IC50 in series [11] and in series [24] was 32 µM in each case.

`CC(=O)Nc1sc2c(c1-c1nc3ccccc3s1)CCN(C(C)C)C2`: the t1/2 is 2.1 h in the series with Plasma [1], 1.33 h with Liver, 1 h in the series on Brain [3] and greater than 4.17 h with Plasma [18]. Further, the figures for the IC50 in [25] and in series [11] were 12 µM and 2 µM, respectively. The result in the series with HeLa [26], with HeLa [27], in the series on HeLa [28] and in the series with HeLa [29] was Active. For the same compound, the inhibition entry in series [2], in series [7], in series [10] and in series [23] was “Active” each time. Besides, the inhibition at 10 µM was found to be 0% against CYP2D6 and 53% against CYP3A4. In addition, the solubility kinetic in series [5] was found to be 20.4 µM (≈ 7.58 µg/mL). Also, the inhibition result in series [6] is “Dose-dependent effect”. Also, the Activity result was “Non-toxic” with Mus musculus, 0.6% in [15] and 50% in the series on HeLa [30]. The Stability in [9] is reported as 100%. For the same compound, in series [12], the fold change (FC) stood at 3. Further, the Cmax in the series on Brain [13] is 217 µM; in the series on Plasma [22], 16 µM. For the same compound, the Tmax in the series on Plasma [14] and in the series on Brain [20] was 0.25 h each time.

As usually defined, the inhibition is the drop in the measured response relative to a control, in per cent. Usually IC50 stands for the concentration at which inhibition is half-maximal. As a reminder, the Cmax is the peak of the concentration-time curve. What is called Tmax is the time from dosing to the highest level.
